According to ChEMBL document CHEMBL5303300, “EUbOPEN Chemogenomics Library - Multiplex” (2023):
Several values for one entry are separate records, joined by “and”; a condition that tells them apart may be missing. Identical values can stand only once.

Test system: Fibroblast
Experiment: Multiplex assay against human fibroblast
Assay type: toxicity, cell-based
Conditions: number of replicates 2
How it was run: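 Cells stained live at seeding with Hoechst33342, BioTracker Green Microtubule Cytoskeleton Dye, MitoTracker Red and Annexin V Alexa Fluor 680 were imaged on a CQ1 microscope at 37°C and 5% CO2 after compound addition. Their classification by CellPathfinder machine-learning gating ran from Hoechst high-intensity objects versus normal cells, to healthy, pyknosed or fragmented nuclei among normal cells, to mitotic or apoptotic among pyknosed cells. Tubulin, mitochondrial-mass and membrane-permeability phenotypes are per cents of healthy-nucleus cells.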

[1] = 12 h, 1 µM, compound concentration 1 uM
[2] = 12 h, 10 µM, compound concentration 10 uM
[3] = 24 h, 1 µM, compound concentration 1 uM
[4] = 24 h, 10 µM, compound concentration 10 uM
[5] = 48 h, 1 µM, compound concentration 1 uM
[6] = 48 h, 10 µM, compound concentration 10 uM

Cc1ccc(C(=O)Nc2cc(N3CCN(C)CC3)cc(C(F)(F)F)c2)cc1-n1cc(-c2cnn(C)c2C)nn1.Cl
Population Apoptotic (%) [1]: 40% and 42%
Population Fragmented Nuclei (%) [1]: 6% and 16%
Population Healthy Nuclei (%) [1]: 48% and 59%
Population Hoechst High Intensity Objects (%) [1]: 0%
Population Membrane Permeable-Phenotype (%) [1]: 20% and 12%
Population Mitochondria Different-Phenotype (%) [1]: 2%
Population Mitotic Cells (%) [1]: 59% and 57%
Population Normal (%) [1]: 100%
Population Pyknosed Nuclei (%) [1]: 44% and 24%
Population Tubulin-Different-Phenotype (%) [1]: 35% and 32%
Total Cell Count [1]: 165 and 172
Population Apoptotic (%) [2]: 61% and 35%
Population Fragmented Nuclei (%) [2]: 17% and 18%
Population Healthy Nuclei (%) [2]: 51% and 62%
Population Hoechst High Intensity Objects (%) [2]: 0% and 1%
Population Membrane Permeable-Phenotype (%) [2]: 12% and 11%
Population Mitochondria Different-Phenotype (%) [2]: 4% and 7%
Population Mitotic Cells (%) [2]: 38% and 64%
Population Normal (%) [2]: 99% and 98%
Population Pyknosed Nuclei (%) [2]: 30% and 19%
Population Tubulin-Different-Phenotype (%) [2]: 85% and 70%
Total Cell Count [2]: 198 and 294
Population Apoptotic (%) [3]: 65% and 41%
Population Fragmented Nuclei (%) [3]: 10% and 17%
Population Healthy Nuclei (%) [3]: 46% and 59%
Population Hoechst High Intensity Objects (%) [3]: 0%
Population Membrane Permeable-Phenotype (%) [3]: 7% and 4%
Population Mitochondria Different-Phenotype (%) [3]: 7%
Population Mitotic Cells (%) [3]: 34% and 58%
Population Normal (%) [3]: 99% and 100%
Population Pyknosed Nuclei (%) [3]: 42% and 23%
Population Tubulin-Different-Phenotype (%) [3]: 36% and 35%
Total Cell Count [3]: 150 and 176
Population Apoptotic (%) [4]: 68% and 63%
Population Fragmented Nuclei (%) [4]: 16% and 17%
Population Healthy Nuclei (%) [4]: 57% and 59%
Population Hoechst High Intensity Objects (%) [4]: 0% and 1%
Population Membrane Permeable-Phenotype (%) [4]: 7% and 5%
Population Mitochondria Different-Phenotype (%) [4]: 12% and 15%
Population Mitotic Cells (%) [4]: 31% and 36%
Population Normal (%) [4]: 99% and 98%
Population Pyknosed Nuclei (%) [4]: 25% and 23%
Population Tubulin-Different-Phenotype (%) [4]: 76% and 58%
Total Cell Count [4]: 261 and 279
Population Apoptotic (%) [5]: 76% and 68%
Population Fragmented Nuclei (%) [5]: 15% and 18%
Population Healthy Nuclei (%) [5]: 49% and 66%
Population Hoechst High Intensity Objects (%) [5]: 0% and 1%
Population Membrane Permeable-Phenotype (%) [5]: 2%
Population Mitochondria Different-Phenotype (%) [5]: 5%
Population Mitotic Cells (%) [5]: 23% and 32%
Population Normal (%) [5]: 100% and 98%
Population Pyknosed Nuclei (%) [5]: 34% and 15%
Population Tubulin-Different-Phenotype (%) [5]: 32% and 19%
Total Cell Count [5]: 161 and 167
Population Apoptotic (%) [6]: 84% and 82%
Population Fragmented Nuclei (%) [6]: 19%
Population Healthy Nuclei (%) [6]: 59% and 63%
Population Hoechst High Intensity Objects (%) [6]: 3% and 4%
Population Membrane Permeable-Phenotype (%) [6]: 5% and 6%
Population Mitochondria Different-Phenotype (%) [6]: 10%
Population Mitotic Cells (%) [6]: 15% and 17%
Population Normal (%) [6]: 96% and 95%
Population Pyknosed Nuclei (%) [6]: 21% and 17%
Population Tubulin-Different-Phenotype (%) [6]: 68% and 54%
Total Cell Count [6]: 226 and 303

COCCNC1CCC(Nc2cc(-c3csc(NCC4(C#N)CCOCC4)n3)c(Cl)cn2)CC1 (configuration not stated)
Population Apoptotic (%) [1]: 50% and 31%
Population Fragmented Nuclei (%) [1]: 7% and 12%
Population Healthy Nuclei (%) [1]: 73% and 67%
Population Hoechst High Intensity Objects (%) [1]: 0%
Population Membrane Permeable-Phenotype (%) [1]: 2% and 7%
Population Mitochondria Different-Phenotype (%) [1]: 1% and 2%
Population Mitotic Cells (%) [1]: 50% and 68%
Population Normal (%) [1]: 99%
Population Pyknosed Nuclei (%) [1]: 19% and 20%
Population Tubulin-Different-Phenotype (%) [1]: 13% and 12%
Total Cell Count [1]: 154 and 189
Population Apoptotic (%) [2]: 48% and 47%
Population Fragmented Nuclei (%) [2]: 10% and 15%
Population Healthy Nuclei (%) [2]: 70% and 68%
Population Hoechst High Intensity Objects (%) [2]: 0%
Population Membrane Permeable-Phenotype (%) [2]: 12% and 13%
Population Mitochondria Different-Phenotype (%) [2]: 5% and 10%
Population Mitotic Cells (%) [2]: 51% and 52%
Population Normal (%) [2]: 99% and 100%
Population Pyknosed Nuclei (%) [2]: 18% and 16%
Population Tubulin-Different-Phenotype (%) [2]: 79% and 67%
Total Cell Count [2]: 219 and 209
Population Apoptotic (%) [3]: 55% and 74%
Population Fragmented Nuclei (%) [3]: 10% and 4%
Population Healthy Nuclei (%) [3]: 71% and 80%
Population Hoechst High Intensity Objects (%) [3]: 0%
Population Membrane Permeable-Phenotype (%) [3]: 4% and 6%
Population Mitochondria Different-Phenotype (%) [3]: 3% and 0%
Population Mitotic Cells (%) [3]: 44% and 25%
Population Normal (%) [3]: 99% and 100%
Population Pyknosed Nuclei (%) [3]: 17% and 15%
Population Tubulin-Different-Phenotype (%) [3]: 20% and 19%
Total Cell Count [3]: 163 and 170
Population Apoptotic (%) [4]: 53% and 65%
Population Fragmented Nuclei (%) [4]: 14% and 13%
Population Healthy Nuclei (%) [4]: 72% and 73%
Population Hoechst High Intensity Objects (%) [4]: 1% and 0%
Population Membrane Permeable-Phenotype (%) [4]: 11%
Population Mitochondria Different-Phenotype (%) [4]: 18%
Population Mitotic Cells (%) [4]: 46% and 34%
Population Normal (%) [4]: 98% and 100%
Population Pyknosed Nuclei (%) [4]: 12%
Population Tubulin-Different-Phenotype (%) [4]: 87% and 70%
Total Cell Count [4]: 206 and 210
Population Apoptotic (%) [5]: 59% and 68%
Population Fragmented Nuclei (%) [5]: 9% and 11%
Population Healthy Nuclei (%) [5]: 57% and 55%
Population Hoechst High Intensity Objects (%) [5]: 0%
Population Membrane Permeable-Phenotype (%) [5]: 14%
Population Mitochondria Different-Phenotype (%) [5]: 3% and 1%
Population Mitotic Cells (%) [5]: 40% and 31%
Population Normal (%) [5]: 100%
Population Pyknosed Nuclei (%) [5]: 33% and 32%
Population Tubulin-Different-Phenotype (%) [5]: 30% and 22%
Total Cell Count [5]: 154 and 174
Population Apoptotic (%) [6]: 54% and 76%
Population Fragmented Nuclei (%) [6]: 15% and 13%
Population Healthy Nuclei (%) [6]: 64% and 67%
Population Hoechst High Intensity Objects (%) [6]: 0% and 1%
Population Membrane Permeable-Phenotype (%) [6]: 12% and 10%
Population Mitochondria Different-Phenotype (%) [6]: 18% and 16%
Population Mitotic Cells (%) [6]: 45% and 23%
Population Normal (%) [6]: 99%
Population Pyknosed Nuclei (%) [6]: 20% and 19%
Population Tubulin-Different-Phenotype (%) [6]: 81% and 71%
Total Cell Count [6]: 207 and 200
